HMGR II inh: blocks class II HMG-CoA reductase of Enterococcus faecalis | purified E. faecalis HMGR, NADPH absorbance 340 nm kinetic | inhibition, % at 10 µM | 190,000 compounds, 0.41% hits;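 active means inhibition above a set limit, the median over all tested compounds plus 3 SD, cut at about 9.5% in these data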;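 further: enzyme runs in reverse so mevalonate oxidation gives rising NADPH absorbance; 0% = complete reaction with DMSO and 100% = background rate lacking mevalonate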
Yeast lifespan up: yeast lifespan extension; S. cerevisiae growth with nicotinamide, OD615; deaD strain in restrictive glucose medium; inhibition of the nicotinamide effect, % at 10 µM; 130,000 compounds, 0.68% hits;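 active means inhibition above a set limit, placed 3 SD over the median of all compounds, cut at about 26% in these data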;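 further: 0% = nicotinamide-treated wells and 100% = cells grown without nicotinamide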
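assay system = DeaD-strain S. cerevisiae | measured by = absorbance at 615 nm | probe or stimulus = nicotinamide 1.5 mM | buffer or medium = CSMM-D glucose medium, restrictive | times = 48 h at 30 °C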
BB579 growth dn: reduces growth of yeast BB579 in restrictive medium; inhibition, % at 10 µM; S. cerevisiae BB579 growth, OD615, 48 h; 140,000 compounds, 0.51% hits; AID 804;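 active means inhibition above a set limit, 3 SD over the mean compound inhibition, cut at about 44% in these data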
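Material: Saccharomyces cerevisiae DeaD strain BB579, replicative lifespan model yeast; buffer or medium: CSMM-D restrictive synthetic medium containing dextrose (glucose); compound: 10 µM single dose, DMSO 0.25%; timing: 48 h compound exposure at 30 °C after 4 h preincubation; signal: turbidity as optical density at 615 nm; benchmarks: positive control amphotericin B 10 µg/mL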
Insulin prom inh: TRM-6 insulin promoter activity inhibition | TRM-6 cells (human fetal islet line), insulin promoter-eGFP reporter, imaging; reporter expression induced with tamoxifen | 130,000 compounds, 0.9% hits | AID 1273 | inhibition, % at 2 µM;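 active means inhibition above the mean plus 3 SD, with well images judged a real hit on visual review, cut at about 60% in these data, passing the limit was not always enough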
RAM network inh: blocks the yeast RAM network | 190,000 compounds, 1.8% hits | inhibition, % at 50 µM | S. cerevisiae dse1pr::URA3 reporter, 5-FOA growth OD615, 2 d; analog-sensitive cbk1-as2 kinase mutant strain;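 active means inhibition above a set limit, 3 SD over mean compound inhibition, cut at about 8.4% in these data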;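 further: 0% = DMSO-only wells with no growth and 100% = 10 µM 1-NA-PP1 full growth; inhibition rescues growth on 5-FOA so higher OD means more RAM inhibition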
An asterisk follows results filed as active. Only some compounds are listed: those with a hit (about 3.7% of all), similar ones and a draw of the others.

What do the screens show for `COCCNC(=S)N1CCc2cc(OC)c(OC)cc2C1COc1ccc(F)cc1` (stereo not given)?
HMGR II inh: -2.7; Insulin prom inh: 54.5; RAM network inh: 8.8*

How did CC(C)[C@H](NC(=O)c1ccco1)C(=O)NC12CC3CC(CC(C3)C1)C2 do in these assays?
HMGR II inh: -2.1; RAM network inh: 0.4

How did O=C(O)CCC(=O)/C=C/c1ccccc1 do in these assays?
HMGR II inh: 11.9*; RAM network inh: -0.5

How did OCCN(CCO)CC(O)COc1ccc(C23CC4CC(CC(C4)C2)C3)cc1 (stereo not given) do in these assays?
HMGR II inh: -3.8; Yeast lifespan up: -10.1; BB579 growth dn: 45.9*; Insulin prom inh: 20.6; RAM network inh: -1.7

What do the screens show for `Cc1cc(Nc2ccccc2)c2c([N+](=O)[O-])ccc(C)c2n1`?
HMGR II inh: -6.3; Yeast lifespan up: -4.6; BB579 growth dn: 2.4; Insulin prom inh: -56.7; RAM network inh: 0.7

How did O=C(NCC1CCCO1)C(c1cccs1)N(C(=O)Cn1nnc(-c2cccs2)n1)C1CCCC1 (stereo not given) do in these assays?
HMGR II inh: 6.5; BB579 growth dn: -45.9; Insulin prom inh: -440.5; RAM network inh: 5.5

Results for Cc1nnc(SC(C)C(=O)Nc2ccc(S(=O)(=O)N3CCCCCC3)cc2)s1 (stereo not given) ?
HMGR II inh: -4.0; Yeast lifespan up: -20.9; BB579 growth dn: -50.5; RAM network inh: 9.2*

What do the screens show for `COc1ccc(CCN(Cc2cc3cccc(C)c3[nH]c2=O)C(=O)NC2CCCCC2)cc1OC`?
HMGR II inh: -4.1; Yeast lifespan up: -6.2; BB579 growth dn: -11.2; Insulin prom inh: 36.7; RAM network inh: 0.1

What do the screens show for `Cc1ccc(-c2csc3ncnc(NS(=O)(=O)c4ccc(Cl)cc4)c23)cc1`?
HMGR II inh: 0.2; Yeast lifespan up: 6.4; BB579 growth dn: -32.5; RAM network inh: 9.2*

How did CC(C)N(Cc1nc(-c2ccccc2)no1)C(=O)CN(C)S(=O)(=O)c1ccccc1 do in these assays?
HMGR II inh: -4.7; Yeast lifespan up: -8.4; BB579 growth dn: -37.4; Insulin prom inh: -7.0; RAM network inh: 8.7*

Results for COC(=O)c1ccc(C(=O)OC)c(NC(=O)COC(=O)c2ccc(OC)c(OC)c2OC)c1 ?
HMGR II inh: -2.2; Yeast lifespan up: 10.7; BB579 growth dn: -22.0; RAM network inh: 10.6*

What do the screens show for `Clc1cncc(Cl)c1N/N=C/c1ccncc1`?
HMGR II inh: 3.7; Yeast lifespan up: -4.7; BB579 growth dn: -56.9; Insulin prom inh: 62.5*; RAM network inh: 0.3

Results for CC(C)(CCl)C(=O)Nc1ccc(C(F)(F)F)cc1 ?
HMGR II inh: -5.8; Insulin prom inh: 84.6*; RAM network inh: 0.0

How did O=C(N/N=C/c1ccc([N+](=O)[O-])cc1)c1[nH]ncc1Br do in these assays?
HMGR II inh: -5.4; RAM network inh: 3.9

How did O=C(N/N=C/c1coc2ccccc2c1=O)c1cn(-c2ccccc2)nc1-c1ccc(F)cc1 do in these assays?
HMGR II inh: -0.4; Yeast lifespan up: 28.8*; BB579 growth dn: -37.6; Insulin prom inh: 6.2; RAM network inh: 2.5

How did O=C(NNC(=O)C1CC(c2cccs2)=NO1)NC1CCCCC1 (stereo not given) do in these assays?
HMGR II inh: 0.8; Insulin prom inh: -106.7; RAM network inh: 1.2

Results for CCOC(=O)CSC(=S)NC(=O)c1ccc(OC)cc1 ?
HMGR II inh: 2.4; Yeast lifespan up: 39.8*; BB579 growth dn: -48.7; Insulin prom inh: -18.2; RAM network inh: -0.4

Results for O=C(NC(=S)NNC(=O)c1ccccc1O)c1ccco1 ?
HMGR II inh: -0.2; Yeast lifespan up: 82.4*; BB579 growth dn: -58.4; RAM network inh: 1.0

Results for Oc1ccc(C2=Nn3c(nnc3-c3ccco3)SC2)cc1O ?
HMGR II inh: 12.3*; Yeast lifespan up: -5.1; BB579 growth dn: -7.7; Insulin prom inh: -4.2; RAM network inh: 1.5

What do the screens show for `COc1ccc(O)c(CNn2c(-c3ccc(Br)cc3)nc3ccccc3c2=O)c1`?
HMGR II inh: -3.4; Insulin prom inh: 14.3; RAM network inh: 6.0

Results for O=C1NCCCC1C(=O)NCCNC(=O)C(F)(F)F (stereo not given) ?
HMGR II inh: -2.5; Yeast lifespan up: -9.9; BB579 growth dn: -19.4; Insulin prom inh: -39.4; RAM network inh: 0.0

What do the screens show for `Cc1ccc(OCC(O)CN2C(=O)NC(C)(C)C2=O)cc1C` (stereo not given)?
HMGR II inh: 1.7; Yeast lifespan up: -11.7; BB579 growth dn: -4.5; RAM network inh: 0.3

How did O=C(O)c1ccc(SCc2cnc(Cl)s2)cc1 do in these assays?
HMGR II inh: 5.4; Yeast lifespan up: -18.0; BB579 growth dn: 97.2*; Insulin prom inh: 42.9; RAM network inh: 0.1

What do the screens show for `C#Cc1ccc([C@H]2C=C(C(=O)O)O[C@@H](OCc3ccc(CO)cc3)C2)cc1`?
HMGR II inh: -3.4; RAM network inh: 2.8

What do the screens show for `O=C(Nc1ccccc1)Nc1ccc2ncoc2c1`?
HMGR II inh: 0.3; Insulin prom inh: 35.0; RAM network inh: 0.4

What do the screens show for `Cc1nnc2c(Oc3ccccc3)nc3ccccc3n12`?
HMGR II inh: -4.0; Yeast lifespan up: -26.5; BB579 growth dn: -3.3; Insulin prom inh: -131.4; RAM network inh: 5.6

Results for Cc1ccc(SCCNC(=S)Nc2ccccc2)cc1 ?
HMGR II inh: -3.2; Yeast lifespan up: -13.5; BB579 growth dn: -40.2; Insulin prom inh: 2.7; RAM network inh: 0.7

Results for Cc1cccc(Cn2ncc(Cl)c(Cl)c2=O)c1 ?
HMGR II inh: -2.0; Yeast lifespan up: -18.5; BB579 growth dn: 49.2*; RAM network inh: 2.5

What do the screens show for `CCc1cc2c(NCC3CCCO3)ncnc2s1` (stereo not given)?
HMGR II inh: 2.0; Yeast lifespan up: -13.9; BB579 growth dn: -38.8; Insulin prom inh: 74.2*; RAM network inh: 1.3

What do the screens show for `Cc1ccc(-n2c(=O)[nH]c3c(C(N)=O)nc(CC(C)C)nc32)cc1`?
HMGR II inh: -2.6; Yeast lifespan up: -9.8; BB579 growth dn: -70.6; Insulin prom inh: 92.9*; RAM network inh: 3.1

What do the screens show for `COc1ccccc1OCC(=O)n1cc(C(=O)c2cc(Cl)cc(Cl)c2O)cn1`?
HMGR II inh: -0.8; Yeast lifespan up: -8.3; BB579 growth dn: 45.3*; Insulin prom inh: 13.3; RAM network inh: -1.5

Results for COc1ccccc1NC(=O)CSc1nnc(-c2ccco2)n1Cc1ccco1 ?
HMGR II inh: -3.8; Yeast lifespan up: -6.7; BB579 growth dn: -14.6; Insulin prom inh: -7.7; RAM network inh: 1.6

What do the screens show for `COc1cccc(COC(=O)c2nn(-c3ccccc3)nc2N)c1`?
HMGR II inh: -1.5; Insulin prom inh: 47.4; RAM network inh: 9.7*

How did COc1cccc(C(=O)NCC(=O)N/N=C/c2cn[nH]c2-c2ccccc2)c1 do in these assays?
HMGR II inh: -5.4; Insulin prom inh: 16.7; RAM network inh: 0.9

From PubChem
